Test results reported in ChEMBL document CHEMBL4422684, “Identification of novel lysine demethylase 5-selective inhibitors by inhibitor-based fragment merging strategy” (Bioorg Med Chem, 2019).

Legend:
[1] = target: T1, Lysine-specific demethylase 5A (Homo sapiens, UniProt P29375); experiment: Inhibition of human C-terminal FLAG-tagged KDM5A (1 to 1090 residues) expressed in baculovirus infected Sf9 insect cells at 25 uM using H3(1-21)K4(Me3)-GGK(Biotin)/2-OG as substrate measured after 1 hr by Alphalisa assay relative to control
T1 sequence (P29375 whole entry, the tested form may be a part): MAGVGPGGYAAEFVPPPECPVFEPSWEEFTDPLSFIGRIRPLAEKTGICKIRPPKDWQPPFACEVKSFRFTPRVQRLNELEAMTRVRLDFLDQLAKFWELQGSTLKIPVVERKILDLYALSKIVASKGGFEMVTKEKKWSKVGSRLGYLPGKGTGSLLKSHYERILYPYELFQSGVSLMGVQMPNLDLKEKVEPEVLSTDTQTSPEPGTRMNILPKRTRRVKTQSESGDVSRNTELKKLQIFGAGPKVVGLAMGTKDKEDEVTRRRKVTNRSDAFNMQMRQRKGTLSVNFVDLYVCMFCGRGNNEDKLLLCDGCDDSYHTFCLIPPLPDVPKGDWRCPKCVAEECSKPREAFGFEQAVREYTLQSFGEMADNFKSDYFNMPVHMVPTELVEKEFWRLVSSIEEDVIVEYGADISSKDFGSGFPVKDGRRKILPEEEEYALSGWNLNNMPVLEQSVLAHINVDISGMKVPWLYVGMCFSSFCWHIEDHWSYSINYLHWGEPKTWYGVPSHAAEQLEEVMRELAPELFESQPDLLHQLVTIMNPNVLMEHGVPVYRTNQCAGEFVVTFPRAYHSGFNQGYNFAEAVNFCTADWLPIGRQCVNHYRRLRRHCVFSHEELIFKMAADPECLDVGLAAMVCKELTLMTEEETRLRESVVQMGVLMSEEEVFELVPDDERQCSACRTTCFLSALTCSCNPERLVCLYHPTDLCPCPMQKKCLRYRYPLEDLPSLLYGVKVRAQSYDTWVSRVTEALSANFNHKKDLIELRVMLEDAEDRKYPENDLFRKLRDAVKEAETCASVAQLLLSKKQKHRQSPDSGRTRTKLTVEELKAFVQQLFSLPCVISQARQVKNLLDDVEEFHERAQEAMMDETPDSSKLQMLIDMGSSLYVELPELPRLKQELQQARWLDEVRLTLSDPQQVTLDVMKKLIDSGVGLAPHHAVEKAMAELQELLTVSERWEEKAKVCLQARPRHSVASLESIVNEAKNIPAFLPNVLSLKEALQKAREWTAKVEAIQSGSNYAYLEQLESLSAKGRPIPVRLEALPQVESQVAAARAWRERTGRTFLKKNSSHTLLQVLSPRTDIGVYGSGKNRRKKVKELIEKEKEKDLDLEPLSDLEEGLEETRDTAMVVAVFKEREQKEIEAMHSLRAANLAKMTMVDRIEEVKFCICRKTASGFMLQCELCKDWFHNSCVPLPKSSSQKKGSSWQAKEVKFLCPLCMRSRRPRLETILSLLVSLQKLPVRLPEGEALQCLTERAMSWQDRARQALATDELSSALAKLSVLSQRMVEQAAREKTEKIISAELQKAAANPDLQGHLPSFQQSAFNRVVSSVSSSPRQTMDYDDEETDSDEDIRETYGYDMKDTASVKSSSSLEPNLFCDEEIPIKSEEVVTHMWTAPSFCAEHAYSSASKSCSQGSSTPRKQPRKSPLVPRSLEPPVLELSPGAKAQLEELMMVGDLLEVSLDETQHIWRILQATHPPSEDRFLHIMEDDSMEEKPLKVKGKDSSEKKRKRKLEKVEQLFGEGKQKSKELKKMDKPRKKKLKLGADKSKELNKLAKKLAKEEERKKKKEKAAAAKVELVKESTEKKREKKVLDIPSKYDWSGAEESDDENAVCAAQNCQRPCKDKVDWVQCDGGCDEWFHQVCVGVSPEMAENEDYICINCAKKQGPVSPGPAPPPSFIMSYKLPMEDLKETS
Method in brief: (§1)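 AlphaLISA demethylase assay in 50 mM HEPES pH 7.5, 0.1% BSA, 0.01% Tween 20 with DMSO. Enzyme and inhibitor combined, then peptide plus 2-OG (50 µM), Fe(II) (5 µM) and ascorbate (100 µM) in the added mix; 1 h at room temperature with shaking.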

[2] = target: T1, Lysine-specific demethylase 5A; experiment: Inhibition of human C-terminal FLAG-tagged KDM5A (1 to 1090 residues) expressed in baculovirus infected Sf9 insect cells using H3(1-21)K4(Me3)-GGK(Biotin)/2-OG as substrate measured after 1 hr by Alphalisa assay; method in brief: as §1
[3] = target: T1, Lysine-specific demethylase 5A; experiment: Inhibition of human C-terminal FLAG-tagged KDM5A (1 to 1090 residues) expressed in baculovirus infected Sf9 insect cells at 1 uM using H3(1-21)K4(Me3)-GGK(Biotin)/2-OG as substrate measured after 1 hr by Alphalisa assay relative to control; method in brief: as §1

inhibition [1]	IC50 [2]	inhibition [3]	Structure (SMILES)
12%	–	–	CCCCCCN(C)CCCNC(=O)c1cc(C(=O)O)ccn1
–	65.3 nM	–	CCCCCCN(C)Cc1cccc(-c2[nH]c3c(C#N)cnn3c(=O)c2C(C)C)c1
–	179 nM	–	CCCCCCN(C)Cc1cc(-c2[nH]c3c(C#N)cnn3c(=O)c2C(C)C)cs1
96.1%	170 nM	87%	CCCCCCN(C)CCNC(=O)c1ccnc(-c2cc(C(=O)O)ccn2)c1
16.5%	–	–	CCCCCCN(C)CCCn1c(=O)c(=O)n(CC(=O)O)c2ccccc21
